Results reported in ChEMBL document CHEMBL1671757, “In vitro profiling of pramiconazole and in vivo evaluation in Microsporum canis dermatitis and Candida albicans vaginitis laboratory models” (Antimicrob Agents Chemother, 2010).
Active and inactive are the calls of the source. The rule behind the calls is not given here.

Columns and labels:
Trichophyton rubrum [1] = assay: Antifungal activity against 5 x 10^6 CFU/ml Trichophyton rubrum J941704 by resazurin based fluorimetry assay; format: functional, organism-based
Procedure, shortened: (§1)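 Isolates were grown on Sabouraud dextrose agar, with stocks of 5×10^6 CFU/ml in RPMI-MOPS plus 10% glycerol kept in liquid nitrogen. Each well held 10^3 CFU in 200 μl RPMI-MOPS with compound dilutions, top concentration 64 μM. After incubation, resazurin was added and fluorescence read (ex 550, em 590 nm). IC50 was relative to untreated controls, as the mean ± SD of five independent repeats.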

[2] = Half life in guinea pig infected with 10^6 CFU Microsporum canis B68128 at 40 mg/kg, po administered 2 hrs before infection for 5 days; format: ADME, organism-based, Cavia porcellus; design: dose 40 mg/kg, route oral; settings: in vivo
[3] = Cytotoxicity against human MRC5 cells; format: cell-based
Procedure, shortened: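 Human lung fibroblasts (MRC-5SV40) were tested in parallel with the fungal screens. CC50 is the concentration killing 50% of cells, given as the mean ± SD of five independent repeats.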

Pichia kudriavzevii = assay: Antifungal activity against 5 x 10^6 CFU/ml Candida krusei B68404 by resazurin based fluorimetry assay; format: functional, organism-based; procedure, shortened: as §1
Candida albicans [4] = assay: Antifungal activity against 5 x 10^6 CFU/ml Candida albicans B2630 by resazurin based fluorimetry assay; format: functional, organism-based; procedure, shortened: as §1
[5] = Cmax in plasma of guinea pig infected with 10^6 CFU Microsporum canis B68128 at 40 mg/kg, po administered 2 hrs before infection for 5 days; format: ADME, organism-based, Cavia porcellus; design: dose 40 mg/kg, route oral
Trichophyton rubrum [6] = assay: Antifungal activity against 5 x 10^6 CFU/ml Trichophyton rubrum B68183 by resazurin based fluorimetry assay; format: functional, organism-based; procedure, shortened: as §1
Candida albicans [7] = assay: Antifungal activity against 10^7 CFU/ml Candida albicans B2630 infected in vulvovaginitis rat model assessed as fungal burden at 10 mg/kg administered tropically twice daily measured after 3 days; format: functional, organism-based; design: dose 10 mg/kg; settings: Vagina
Candida albicans [8] = assay: Antifungal activity against 10^7 CFU/ml Candida albicans B2630 infected in vulvovaginitis rat model assessed as fungal burden at 5 mg/kg administered tropically twice daily measured after 3 days; format: functional, organism-based; design: dose 5 mg/kg; settings: Vagina
Nakaseomyces glabratus = assay: Antifungal activity against 5 x 10^6 CFU/ml Candida glabrata B63155 by resazurin based fluorimetry assay; format: functional, organism-based; procedure, shortened: as §1
Candida albicans [9] = assay: Antifungal activity against 5 x 10^6 CFU/ml Candida albicans B59163 by resazurin based fluorimetry assay; format: functional, organism-based; procedure, shortened: as §1
Microsporum canis = assay: Antifungal activity against 5 x 10^6 CFU/ml Microsporum canis B68128 by resazurin based fluorimetry assay; format: functional, organism-based; procedure, shortened: as §1
[10] = Tmax in guinea pig infected with 10^6 CFU Microsporum canis B68128 at 40 mg/kg, po administered 2 hrs before infection for 5 days; format: ADME, organism-based, Cavia porcellus; design: dose 40 mg/kg, route oral; settings: in vivo
[11] = test system: Trichophyton mentagrophytes; assay: Antifungal activity against 5 x 10^6 CFU/ml Trichophyton mentagrophytes B70554 by resazurin based fluorimetry assay; format: functional, organism-based; procedure, shortened: as §1
Trichophyton quinckeanum = assay: Antifungal activity against 5 x 10^6 CFU/ml Trichophyton quinckeanum B68683 by resazurin based fluorimetry assay; format: functional, organism-based; procedure, shortened: as §1
Candida albicans [12] = assay: Antifungal activity against 10^7 CFU/ml Candida albicans B2630 infected in vulvovaginitis rat model assessed as fungal burden at 10 mg/kg, po SID; format: functional, organism-based; design: dose 10 mg/kg; settings: Vagina
Procedure, shortened: (§2)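 Intravaginal infection with 10^7 CFU. Oral dosing once daily in PEG200, starting about 2 h before infection, for 5 days. […] Six rats in two experiments.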

Kluyveromyces marxianus = assay: Antifungal activity against 5 x 10^6 CFU/ml Candida kefyr B46120 by resazurin based fluorimetry assay; format: functional, organism-based; procedure, shortened: as §1
Candida albicans [13] = assay: Antifungal activity against 10^7 CFU/ml Candida albicans B2630 infected in vulvovaginitis rat model assessed as fungal burden at 5 mg/kg, po SID; format: functional, organism-based; design: dose 5 mg/kg; settings: Vagina; procedure, shortened: as §2
[14] = Cmax in plasma of guinea pig infected with 10^6 CFU Microsporum canis B68128 at 10 mg/kg, po administered 2 hrs before infection for 5 days; format: ADME, organism-based, Cavia porcellus; design: dose 10 mg/kg, route oral
[15] = Tmax in guinea pig infected with 10^6 CFU Microsporum canis B68128 at 10 mg/kg, po administered 2 hrs before infection for 5 days; format: ADME, organism-based, Cavia porcellus; design: dose 10 mg/kg, route oral; settings: in vivo
[16] = Half life in guinea pig infected with 10^6 CFU Microsporum canis B68128 at 10 mg/kg, po administered 2 hrs before infection for 5 days; format: ADME, organism-based, Cavia porcellus; design: dose 10 mg/kg, route oral; settings: in vivo
[17] = Half life in guinea pig infected with 10^6 CFU Microsporum canis B68128 at 20 mg/kg, po administered 2 hrs before infection for 5 days; format: ADME, organism-based, Cavia porcellus; design: dose 20 mg/kg, route oral; settings: in vivo
[18] = Cmax in plasma of guinea pig infected with 10^6 CFU Microsporum canis B68128 at 20 mg/kg, po administered 2 hrs before infection for 5 days; format: ADME, organism-based, Cavia porcellus; design: dose 20 mg/kg, route oral
[19] = Tmax in guinea pig infected with 10^6 CFU Microsporum canis B68128 at 20 mg/kg, po administered 2 hrs before infection for 5 days; format: ADME, organism-based, Cavia porcellus; design: dose 20 mg/kg, route oral; settings: in vivo

Structure (SMILES)	IC50 (Trichophyton rubrum [1])	CC50 [3]	IC50 (Pichia kudriavzevii)	IC50 (Candida albicans [4])	IC50 (Trichophyton rubrum [6])	Activity (Candida albicans [7])	Activity (Candida albicans [8])	IC50 (Nakaseomyces glabratus)	IC50 (Candida albicans [9])	IC50 (Microsporum canis)	IC50 [11]	IC50 (Trichophyton quinckeanum)	Activity (Candida albicans [12])	IC50 (Kluyveromyces marxianus)	Activity (Candida albicans [13])	other results
CC(C)N1CCN(c2ccc(N3CCN(c4ccc(OC[C@H]5OC[C@](Cn6cncn6)(c6ccc(F)cc6F)O5)cc4)CC3)cc2)C1=O [PRAMICONAZOLE]	190 nM	53300 nM	870 nM	1830 nM	350 nM	Active	Active	650 nM	40 nM	180 nM	150 nM	1340 nM	Active	130 nM	Active	half-life [2]: 23 h; Cmax [5]: 180 ng/mL; Tmax [10]: 4 h
Clc1ccc(COC(Cn2ccnc2)c2ccc(Cl)cc2Cl)c(Cl)c1 (stereo not drawn) [MICONAZOLE]	140 nM	29700 nM	1400 nM	2500 nM	330 nM	Active	Active	120 nM	300 nM	230 nM	400 nM	790 nM		30 nM		
CN(C/C=C/C#CC(C)(C)C)Cc1cccc2ccccc12 [TERBINAFINE]	30 nM	63000 nM	64000 nM	64000 nM	70 nM			30700 nM	3570 nM	100 nM	60 nM	10 nM		6330 nM		Cmax [14]: 60 ng/mL; Tmax [15]: 0.7 h; half-life [16]: 6.6 h
CCC(C)n1ncn(-c2ccc(N3CCN(c4ccc(OCC5COC(Cn6cncn6)(c6ccc(Cl)cc6Cl)O5)cc4)CC3)cc2)c1=O (stereo not drawn) [ITRACONAZOLE]	980 nM	49300 nM	4210 nM	1390 nM	560 nM	Active	Active	3740 nM	1410 nM	2020 nM	370 nM	2930 nM	Active	400 nM	Active	half-life [17]: 13.9 h; Cmax [18]: 350 ng/mL; Tmax [19]: 2 h
